Measurements: ChEMBL document CHEMBL1250427, “Synthesis and biodistribution of [11C]A-836339, a new potential radioligand for PET imaging of cannabinoid type 2 receptors (CB2)” (Bioorg Med Chem, 2010)

How the values were obtained:
[1] = system: Cerebellum; assay: Drug uptake in CD1 mouse cerebellum at 5 to 7 mBq, iv after 60 mins; format: ADME, organism-based; conditions: in vivo, 1 h
How it was run: (§1)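 Male CD-1 mice (23-28 g). [11C]radioligand given into a lateral tail vein at […], specific radioactivity ~150 GBq/μmol, in 0.2 mL saline. Mice killed by cervical dislocation at several times after injection. Organs and brain regions dissected on ice, weighed and γ-counted against injectate standards. Uptake given as %ID/g tissue, mean ± SD, n=3.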

[2] = system: Brain; assay: Drug uptake in CD1 mouse brain at 5 to 7 mBq, iv; format: ADME, organism-based; conditions: in vivo; how it was run: as §1
[3] = system: Spleen; assay: Drug uptake in CD1 mouse spleen at 5 to 7 mBq, iv; format: ADME, organism-based; conditions: in vivo; how it was run: as §1
[4] = system: Heart; assay: Drug uptake in CD1 mouse heart at 5 to 7 mBq, iv; format: ADME, organism-based; conditions: in vivo; how it was run: as §1
[5] = system: Liver; assay: Drug uptake in CD1 mouse liver at 5 to 7 mBq, iv; format: ADME, organism-based; conditions: in vivo; how it was run: as §1
[6] = system: Kidney; assay: Drug uptake in CD1 mouse kidney at 5 to 7 mBq, iv; format: ADME, organism-based; conditions: in vivo; how it was run: as §1
[7] = system: Intestine; assay: Drug uptake in CD1 mouse intestine at 5 to 7 mBq, iv; format: ADME, organism-based; conditions: in vivo; how it was run: as §1
[8] = system: Hippocampus; assay: Drug uptake in CD1 mouse hippocampus at 5 to 7 mBq, iv after 60 mins; format: ADME, organism-based; conditions: in vivo, 1 h; how it was run: as §1
[9] = system: Cortex; assay: Drug uptake in CD1 mouse cortex at 5 to 7 mBq, iv after 60 mins; format: ADME, organism-based; conditions: in vivo, 1 h; how it was run: as §1
[10] = Drug uptake in CD1 mouse brainstem at 5 to 7 mBq, iv after 60 mins; format: ADME, organism-based; conditions: in vivo, 1 h; how it was run: as §1
[11] = Drug uptake in LPS-stimulated CD1 mouse brainstem at 5 to 7 mBq, iv administered 5 days post LPS challenge; format: ADME, organism-based; conditions: read-out: Drug uptake
How it was run: (§2)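 Male CD1 mice given LPS (strain O111:B4, 5 mg/kg in saline, i.p.) 5 days before study. [11C]radioligand ([…], ~150 GBq/μmol, 0.2 mL saline) injected into the tail vein. Mice killed at 60 min and brain regions dissected and γ-counted. Uptake given as %ID/g tissue and as blood-normalized %ID/g tissue × body weight (kg). Mean ± SD, n=3.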

[12] = system: Hippocampus; assay: Drug uptake in LPS-stimulated CD1 mouse hippocampus at 5 to 7 mBq, iv administered 5 days post LPS challenge; format: ADME, organism-based; conditions: in vivo, 120 h; how it was run: as §2
[13] = system: Cerebellum; assay: Drug uptake in LPS-stimulated CD1 mouse cerebellum at 5 to 7 mBq, iv administered 5 days post LPS challenge; format: ADME, organism-based; conditions: in vivo, 120 h; how it was run: as §2
[14] = system: Cortex; assay: Drug uptake in LPS-stimulated CD1 mouse cortex at 5 to 7 mBq, iv administered 5 days post LPS challenge; format: ADME, organism-based; conditions: in vivo, 120 h; how it was run: as §2
[15] = system: Brain; assay: Drug uptake in LPS-stimulated CD1 mouse brain at 5 to 7 mBq, iv administered 5 days post LPS challenge; format: ADME, organism-based; conditions: in vivo, 120 h; how it was run: as §2
[16] = Drug uptake in LPS-stimulated CD1 mouse brainstem at 5 to 7 mBq, iv in presence of AM630; format: ADME, organism-based; conditions: in vivo
How it was run: (§3)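 Blocking study in male CD1 mice, either controls or LPS-treated (5 mg/kg LPS O111:B4 i.p., 5 days earlier). AM630 (3 mg/kg) or GW405833 (2 mg/kg) was given s.c. in 0.1 mL DMSO; vehicle controls received DMSO alone. [11C]radioligand ([…], ~150 GBq/μmol) was injected i.v. 30 min later. Tissues harvested at 60 min and γ-counted. Mean ± SD, n=3.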

[17] = target: Cannabinoid receptor 2 (Homo sapiens, UniProt P34972); assay: Agonist activity at CB2 receptor; format: functional
Cannabinoid receptor 2, sequence (P34972 whole entry): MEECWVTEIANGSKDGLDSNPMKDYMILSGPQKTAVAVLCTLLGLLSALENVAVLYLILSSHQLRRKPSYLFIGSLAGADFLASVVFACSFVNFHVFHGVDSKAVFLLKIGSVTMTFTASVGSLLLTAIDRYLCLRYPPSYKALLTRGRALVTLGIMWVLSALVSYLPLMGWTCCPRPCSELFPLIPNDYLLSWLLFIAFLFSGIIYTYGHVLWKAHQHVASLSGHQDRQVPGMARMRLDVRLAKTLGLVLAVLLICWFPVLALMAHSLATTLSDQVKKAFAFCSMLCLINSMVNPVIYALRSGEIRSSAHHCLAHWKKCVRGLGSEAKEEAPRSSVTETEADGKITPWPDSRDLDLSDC

[18] = system: Hippocampus; assay: Drug uptake in LPS-stimulated CD1 mouse hippocampus at 5 to 7 mBq, iv in presence of AM630; format: ADME, organism-based; conditions: in vivo; how it was run: as §3
[19] = system: Brain; assay: Drug uptake in LPS-stimulated CD1 mouse brain at 5 to 7 mBq, iv in presence of AM630; format: ADME, organism-based; conditions: in vivo; how it was run: as §3
[20] = system: Cortex; assay: Drug uptake in LPS-stimulated CD1 mouse cortex at 5 to 7 mBq, iv in presence of AM630; format: ADME, organism-based; conditions: in vivo; how it was run: as §3
[21] = system: Cerebellum; assay: Drug uptake in LPS-stimulated CD1 mouse cerebellum at 5 to 7 mBq, iv in presence of AM630; format: ADME, organism-based; conditions: in vivo; how it was run: as §3
[22] = Ratio of drug uptake in brain to blood in LPS-stimulated CD1 mouse at 5 to 7 mBq, iv; format: ADME, tissue-based; how it was run: as §2
[23] = system: Brain; assay: Drug uptake in CD1 mouse brain at 5 to 7 mBq, iv in presence of AM630; format: ADME, organism-based; conditions: in vivo; how it was run: as §3
[24] = system: Brain; assay: Drug uptake in CD1 mouse brain at 5 to 7 mBq, iv in presence of GW-405833; format: ADME, organism-based; conditions: in vivo; how it was run: as §3
[25] = system: Brain; assay: Drug uptake in LPS-stimulated CD1 mouse brain at 5 to 7 mBq, iv administered 5 days post LPS challenge measured after 3 mins; format: ADME, organism-based; conditions: in vivo, 0.05 h
How it was run: (§4)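 Dynamic small-animal PET of an LPS-5-day-treated and a control CD1 mouse. Both were injected simultaneously via the tail vein with [11C]radioligand (~3000 mCi/μmol) and imaged for 90 min in 28 frames. Images reconstructed by 2D OSEM after scatter subtraction. Whole-brain ROIs drawn on mean images gave time-SUV curves.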

[26] = system: Brain; assay: Drug uptake in CD1 mouse brain at 5 to 7 mBq, iv after 3 mins; format: ADME, organism-based; conditions: in vivo, 0.05 h; how it was run: as §4
[27] = system: Cerebellum; assay: Drug uptake in APPswe/PS1dE9 mouse cerebellum at 5 to 7 mBq, iv; format: ADME, organism-based; conditions: in vivo
How it was run: (§5)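 Female APPswe/PS1dE9 bigenic mice (line 85, C57Bl/6J background), 18 months old. [11C]radioligand given into a lateral tail vein at […], specific radioactivity ~150 GBq/μmol, in 0.2 mL saline. Mice killed by cervical dislocation at 60 min. Brain regions dissected on ice, weighed and γ-counted against injectate standards. Uptake expressed as blood-normalized %ID/g tissue × body weight (kg).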

[28] = Drug uptake in APPswe/PS1dE9 mouse brainstem at 5 to 7 mBq, iv; format: ADME, tissue-based; conditions: in vivo; how it was run: as §5
[29] = system: Cortex; assay: Drug uptake in APPswe/PS1dE9 mouse cortex at 5 to 7 mBq, iv; format: ADME, organism-based; conditions: in vivo; how it was run: as §5
[30] = system: Brain; assay: Drug uptake in APPswe/PS1dE9 mouse brain at 5 to 7 mBq, iv; format: ADME, organism-based; conditions: in vivo; how it was run: as §5
[31] = system: Spleen; assay: Drug uptake in CD1 mouse spleen at 5 to 7 mBq, iv after 60 mins in presence of AM630; format: ADME, organism-based; conditions: in vivo, 1 h; how it was run: as §3

Cc1s/c(=N\C(=O)C2C(C)(C)C2(C)C)n(CCO[11CH3])c1C
Drug uptake [1]: 0.3 % ID/g
Drug uptake [2]: 0.3 % ID/g
Drug uptake [3]: 1.3 % ID/g
Drug uptake [4]: 0.7 % ID/g
Drug uptake [5]: 4.9 % ID/g
Drug uptake [6]: 2.2 % ID/g
Drug uptake [7]: 1.5 % ID/g
Drug uptake [8]: 0.3 % ID/g
Drug uptake [9]: 0.3 % ID/g
Drug uptake [10]: 0.3 % ID/g
tissue uptake at 120 h [11]: 2.1 %ID/g
Drug uptake [12]: 1.9 % ID/g
Drug uptake [13]: 1.8 % ID/g
Drug uptake [14]: 1.7 % ID/g
Drug uptake [15]: 1.5 % ID/g
Drug uptake [16]: Not Active
Ki [17]: 700 pM
Drug uptake [18]: Not Active
Drug uptake [19]: Not Active
Drug uptake [20]: Not Active
Drug uptake [21]: Not Active
Kp [22]: 3.3
Drug uptake [23]: Not Active
Drug uptake [24]: Not Active
SUV [25]: 2.3
SUV [26]: 0.5
Drug uptake [27]: Not Active
Drug uptake [28]: Not Active
Drug uptake [29]: Not Active
Drug uptake [30]: Not Active
Drug uptake [31]: Not Active
